From ChEMBL document CHEMBL1681759, “Synthesis and biological evaluation of benzimidazole-5-carbohydrazide derivatives as antimalarial, cytotoxic and antitubercular agents” (Bioorg Med Chem, 2011) come the findings set out here.

SMILES strings stand for the structures. Values after ≈ are worked out from the molar mass of the structure shown. Where only a bound is given, the exact number is not on record here.

In general, MIC refers to the least concentration at which growth counts as inhibited.

The test has as its system Mycobacterium tuberculosis. The test can be described thus: Antimycobacterial activity against multidrug-resistant Mycobacterium tuberculosis clinical isolate after 5 days by tetrazolium microplate assay. It is filed as functional. Particulars: 120 h. Summed up:
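Tetrazolium microplate assay run in 7H9GC broth. DMSO stocks (4 mg/mL) were diluted to final 0.4–25 µg/mL. Isoniazid (0.125–32 µg/mL) and rifampin (0.063–16 µg/mL) were positive controls; inoculum-only and DMSO controls were included. Plates were incubated 5 days at 37 °C, then an MTT-Tween 80 mix was added and incubation continued 24 h at 37 °C. Run in triplicate. MIC = lowest concentration preventing the yellow-to-purple colour change.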
`O=C(O)c1ccc2[nH]c(-c3ccc([N+](=O)[O-])o3)nc2c1` showed an MIC of more than 25 µg/mL.
For `COc1cc(C(=O)NNC(=O)c2ccc3[nH]c(-c4ccc([N+](=O)[O-])s4)nc3c2)cc(OC)c1OC`, the MIC is more than 25 µg/mL.
The same measure for `O=C(NNC(=O)c1cc2ccccc2cc1O)c1ccc2[nH]c(-c3ccc([N+](=O)[O-])s3)nc2c1`: more than 25 µg/mL; for `CO[C@H]1/C=C/O[C@@]2(C)Oc3c(C)c(O)c4c(O)c(c(/C=N/N5CCN(C)CC5)c(O)c4c3C2=O)NC(=O)/C(C)=C\C=C\[C@H](C)[C@H](O)[C@@H](C)[C@@H](O)[C@@H](C)[C@H](OC(C)=O)[C@@H]1C` [RIFAMPIN]: 2 µg/mL (≈ 2.43 µM).
In turn, `COc1ccc(C(=O)NNC(=O)c2ccc3[nH]c(-c4ccc([N+](=O)[O-])o4)nc3c2)cc1OC` gave an MIC of 25 µg/mL (≈ 55.4 µM).
`O=C(NNC(=O)c1ccc2[nH]c(-c3ccc([N+](=O)[O-])o3)nc2c1)c1cccc(Oc2ccccc2)c1` displayed an MIC of 25 µg/mL (≈ 51.7 µM).
Turning to `O=CNNC(=O)c1ccc2[nH]c(-c3ccc([N+](=O)[O-])o3)nc2c1`, the MIC was more than 25 µg/mL.
Regarding `NNC(=O)c1ccncc1` [ISONIAZID], the minimum inhibitory concentration (MIC) is 4 µg/mL (≈ 29.2 µM).
In turn, `COc1cc(C(=O)NNC(=O)c2ccc3[nH]c(-c4ccc([N+](=O)[O-])o4)nc3c2)cc(OC)c1OC` had an MIC of 25 µg/mL (≈ 51.9 µM).
As to `COc1cccc(C(=O)NNC(=O)c2ccc3[nH]c(-c4ccc([N+](=O)[O-])s4)nc3c2)c1`, 25 µg/mL (≈ 57.2 µM) was the least that counted as inhibitory (MIC).
As to `O=C(NNC(=O)c1ccc2[nH]c(-c3ccc([N+](=O)[O-])o3)nc2c1)c1ccccc1`, the MIC worked out at 6.25 µg/mL (≈ 16 µM).
As to `COc1cccc(C(=O)NNC(=O)c2ccc3[nH]c(-c4ccc([N+](=O)[O-])o4)nc3c2)c1`, the MIC came out at 25 µg/mL (≈ 59.3 µM).
